The nature of assay [1]: Inhibition of Pseudomonas aeruginosa PA3774 using Boc-Lys(trifluoroacetyl)-AMC as substrate preincubated for 30 mins followed by substrate addition measured after 60 mins by trypsin-based fluorescence assay.
For a further assay, the target named is Histone deacetylase 5 (Homo sapiens, UniProt Q9UQL6). Nature of the assay: Inhibition of human HDAC5 using Boc-Lys(trifluoroacetyl)-AMC as substrate preincubated for 30 mins followed by substrate addition measured after 60 mins by trypsin-based fluorescence assay.
The nature of assay [2]: Inhibition of Pseudomonas aeruginosa PA0321 using Boc-Lys(trifluoroacetyl)-AMC as substrate preincubated for 30 mins followed by substrate addition measured after 60 mins by trypsin-based fluorescence assay.
A short description of assay [3]: Inhibition of Pseudomonas aeruginosa PA1409 using Boc-Lys(trifluoroacetyl)-AMC as substrate preincubated for 30 mins followed by substrate addition measured after 60 mins by trypsin-based fluorescence assay.
In the next assay the target is Histone deacetylase 4 (Homo sapiens, UniProt P56524). Nature of the assay: Inhibition of human HDAC4 using Boc-Lys(trifluoroacetyl)-AMC as substrate preincubated for 30 mins followed by substrate addition measured after 60 mins by trypsin-based fluorescence assay.
Assay [4] is described as follows: Inhibition of Alcaligenes HDAH using Boc-Lys(trifluoroacetyl)-AMC as substrate preincubated for 30 mins followed by substrate addition measured after 60 mins by trypsin-based fluorescence assay. The gist of the method: (§1)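 Bacterial HDAH activity was measured by a fluorogenic assay in which the deacetylated substrate is converted to fluorescent dye by trypsin. Ki was calculated via Cheng-Prusoff from IC50 values, which were fitted to dose-response curves spanning 10 ligand concentrations.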

Assay [5] is described as follows: Inhibition of Bordetella HDAH using Boc-Lys(trifluoroacetyl)-AMC as substrate preincubated for 30 mins followed by substrate addition measured after 60 mins by trypsin-based fluorescence assay. The method, boiled down:
as §1

pKi: −log10 of the molar value.

Drawing on ChEMBL document CHEMBL4004881, “Perfluorinated hydroxamic acids are potent and selective inhibitors of HDAC-like enzymes from Pseudomonas aeruginosa” (Bioorg Med Chem Lett, 2017), this text covers Ki for 20 compounds.

Sequence of Histone deacetylase 4 (P56524 whole entry): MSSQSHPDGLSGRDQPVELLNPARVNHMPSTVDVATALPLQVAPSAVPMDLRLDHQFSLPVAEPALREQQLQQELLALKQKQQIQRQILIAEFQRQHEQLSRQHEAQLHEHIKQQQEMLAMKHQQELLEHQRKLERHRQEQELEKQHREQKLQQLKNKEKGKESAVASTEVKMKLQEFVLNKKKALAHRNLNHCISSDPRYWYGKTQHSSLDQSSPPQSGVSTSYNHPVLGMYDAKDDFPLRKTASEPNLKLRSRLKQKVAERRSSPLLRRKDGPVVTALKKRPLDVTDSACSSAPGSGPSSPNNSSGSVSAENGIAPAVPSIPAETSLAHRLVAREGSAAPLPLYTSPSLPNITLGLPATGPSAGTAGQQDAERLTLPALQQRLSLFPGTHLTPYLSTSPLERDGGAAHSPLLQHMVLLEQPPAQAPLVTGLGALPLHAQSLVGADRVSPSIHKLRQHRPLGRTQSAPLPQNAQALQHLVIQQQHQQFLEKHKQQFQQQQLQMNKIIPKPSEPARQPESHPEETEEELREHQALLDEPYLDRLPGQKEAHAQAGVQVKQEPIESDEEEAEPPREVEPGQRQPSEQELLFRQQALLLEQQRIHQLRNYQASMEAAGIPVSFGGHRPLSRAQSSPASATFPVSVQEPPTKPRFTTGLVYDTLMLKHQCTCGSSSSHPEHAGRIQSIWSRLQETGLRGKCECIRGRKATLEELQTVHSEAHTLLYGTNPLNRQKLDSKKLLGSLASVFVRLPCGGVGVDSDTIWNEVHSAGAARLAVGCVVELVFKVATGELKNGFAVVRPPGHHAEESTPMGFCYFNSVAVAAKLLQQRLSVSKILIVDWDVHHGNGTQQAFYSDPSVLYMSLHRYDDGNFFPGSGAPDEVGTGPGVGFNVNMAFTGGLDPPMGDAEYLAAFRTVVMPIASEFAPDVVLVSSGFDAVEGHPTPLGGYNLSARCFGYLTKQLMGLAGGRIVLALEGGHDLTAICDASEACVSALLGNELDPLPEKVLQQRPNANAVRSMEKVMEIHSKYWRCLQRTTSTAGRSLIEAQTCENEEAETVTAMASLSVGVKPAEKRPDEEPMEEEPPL
Sequence of Histone deacetylase 5 (Q9UQL6 whole entry): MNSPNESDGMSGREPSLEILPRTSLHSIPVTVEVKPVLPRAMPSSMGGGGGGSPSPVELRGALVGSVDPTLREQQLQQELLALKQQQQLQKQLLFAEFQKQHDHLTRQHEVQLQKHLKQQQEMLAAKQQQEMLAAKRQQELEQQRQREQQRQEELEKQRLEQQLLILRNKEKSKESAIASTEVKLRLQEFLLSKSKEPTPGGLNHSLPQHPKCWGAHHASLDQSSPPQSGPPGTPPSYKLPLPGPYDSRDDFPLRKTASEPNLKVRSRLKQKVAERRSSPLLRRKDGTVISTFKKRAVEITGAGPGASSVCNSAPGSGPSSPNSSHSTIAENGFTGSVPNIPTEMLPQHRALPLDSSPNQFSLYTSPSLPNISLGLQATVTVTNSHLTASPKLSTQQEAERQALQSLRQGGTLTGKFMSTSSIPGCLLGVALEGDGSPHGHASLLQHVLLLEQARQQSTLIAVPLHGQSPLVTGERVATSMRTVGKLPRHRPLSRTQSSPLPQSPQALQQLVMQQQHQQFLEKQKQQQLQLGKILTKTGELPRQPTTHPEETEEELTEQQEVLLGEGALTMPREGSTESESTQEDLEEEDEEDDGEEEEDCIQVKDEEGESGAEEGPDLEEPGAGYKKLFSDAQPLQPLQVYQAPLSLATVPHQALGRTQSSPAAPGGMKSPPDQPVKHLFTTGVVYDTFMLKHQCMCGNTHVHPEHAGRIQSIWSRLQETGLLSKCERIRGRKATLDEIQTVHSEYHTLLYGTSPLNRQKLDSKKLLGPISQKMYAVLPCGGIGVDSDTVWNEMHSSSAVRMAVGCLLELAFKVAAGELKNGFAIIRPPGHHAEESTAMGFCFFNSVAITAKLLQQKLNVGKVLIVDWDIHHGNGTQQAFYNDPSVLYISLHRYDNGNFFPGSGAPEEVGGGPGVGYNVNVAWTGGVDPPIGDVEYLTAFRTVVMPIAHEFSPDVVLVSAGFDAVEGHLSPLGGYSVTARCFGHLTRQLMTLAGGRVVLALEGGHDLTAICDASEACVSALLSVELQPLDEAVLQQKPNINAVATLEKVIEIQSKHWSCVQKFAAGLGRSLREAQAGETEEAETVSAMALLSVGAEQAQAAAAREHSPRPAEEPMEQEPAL

For orientation: pKi means the Ki on a negative log10 scale, so that one unit is a factor of ten. For the compound `O=C(NO)C(F)(F)C(F)(F)C(F)(F)C(F)(F)C(F)(F)C(F)(F)C(=O)Nc1ccccc1`, the pKi in assay [1] was 7.66; on Histone deacetylase 5, 4.89; in assay [2], 6.15; in assay [3] it was 5.59; at Histone deacetylase 4 it was less than 4.30.
Taken in the same sequence, the figures for `Cc1ccc(NC(=O)C(F)(F)C(F)(F)C(F)(F)C(F)(F)C(F)(F)C(F)(F)C(=O)NO)cc1` were 6.72, less than 4.30, 5.64, 5.21 and less than 4.30.
Take `O=C(NO)C(F)(F)C(F)(F)C(F)(F)C(F)(F)C(F)(F)C(F)(F)C(=O)Nc1ccc(Cl)cc1`: the pKi in assay [1] was 6.77; at Histone deacetylase 5 it was less than 4.30; in assay [4] it was 7.07; in assay [2] it was 5.68; in assay [3] it was 5.24; at Histone deacetylase 4, less than 4.30. The compound also showed a pKi in assay [5] of 7.07.
In the case of `CC(=O)Nc1ccc(NC(=O)C(F)(F)C(F)(F)C(F)(F)C(F)(F)C(F)(F)C(F)(F)C(=O)NO)cc1`, the pKi is 6.49 in assay [1]; less than 4.30 at Histone deacetylase 5; 5.44 in assay [2]; 5.12 in assay [3]; less than 4.30 at Histone deacetylase 4.
With `N#Cc1ccc(NC(=O)C(F)(F)C(F)(F)C(F)(F)C(F)(F)C(F)(F)C(F)(F)C(=O)NO)cc1`, the pKi in assay [1] was 6.49; at Histone deacetylase 5, less than 4.30; in assay [2] it was 5.55; in assay [3] it was 5.15; at Histone deacetylase 4, less than 4.30.
With `O=C(NO)C(F)(F)C(F)(F)C(F)(F)C(F)(F)C(F)(F)C(F)(F)C(=O)Nc1ccc(I)cc1`, the pKi in assay [1] was 7.34; at Histone deacetylase 5, less than 4.30; in assay [2], 5.96; in assay [3], 5.39; on Histone deacetylase 4, less than 4.30.
As for `O=C(NO)C(F)(F)C(F)(F)C(F)(F)C(F)(F)C(F)(F)C(F)(F)C(=O)Nc1ccc(-c2ccccc2)cc1`, the pKi in assay [1] is 7.34; at Histone deacetylase 5, less than 4.30; in assay [2] it was 5.82; in assay [3], 5.51; on Histone deacetylase 4, less than 4.30.
With `CCc1cccc(NC(=O)C(F)(F)C(F)(F)C(F)(F)C(F)(F)C(F)(F)C(F)(F)C(=O)NO)c1`, the pKi in assay [1] is 6.62; on Histone deacetylase 5, less than 4.30; in assay [2] it was 5.68; in assay [3], 5.17; at Histone deacetylase 4 it was less than 4.30.
Turning to `O=C(NO)C(F)(F)C(F)(F)C(F)(F)C(F)(F)C(F)(F)C(F)(F)C(=O)Nc1ccc2ccc3cccc4ccc1c2c34`, the pKi is 6.64 in assay [1]; less than 4.30 at Histone deacetylase 5; 5.39 in assay [2]; 4.80 in assay [3]; less than 4.30 on Histone deacetylase 4.
Take `O=C(NO)C(F)(F)C(F)(F)C(F)(F)C(F)(F)C(F)(F)C(F)(F)C(=O)Nc1nc(-c2ccccc2)cs1`: the pKi in assay [1] was 4.92; on Histone deacetylase 5, less than 4.30; in assay [2] it was 5.07; in assay [3], less than 4.30; at Histone deacetylase 4, less than 4.30.
Turning to `O=C(NO)C(F)(F)C(F)(F)C(F)(F)C(F)(F)C(F)(F)C(F)(F)C(=O)Nc1ccc(-c2cnnn2-c2ccccc2)cc1`, the pKi was 5.51 in assay [1]; less than 4.30 on Histone deacetylase 5; 4.66 in assay [2]; 4.82 in assay [3]; less than 4.30 on Histone deacetylase 4.
For the compound `O=C(NO)C(F)(F)C(F)(F)C(F)(F)C(F)(F)C(F)(F)C(F)(F)C(=O)Nc1cccc2ccccc12`, the pKi in assay [1] was 6.46; on Histone deacetylase 5, less than 4.30; in assay [2], 5.15; in assay [3], 4.68; at Histone deacetylase 4 it was less than 4.30.
Consider `O=C(NO)C(F)(F)C(F)(F)C(F)(F)C(F)(F)C(F)(F)C(F)(F)C(=O)Nc1cccc(-c2ccccc2)c1`, for which the pKi in assay [1] is 7.00; on Histone deacetylase 5 it was less than 4.30; in assay [2] it was 5.82; in assay [3], 5.36; at Histone deacetylase 4 it was less than 4.30.
On to `O=C(NO)C(F)(F)C(F)(F)C(F)(F)C(F)(F)C(F)(F)C(F)(F)C(=O)Nc1ccc2ccccc2c1`, for which the pKi in assay [1] was 6.28; on Histone deacetylase 5 it was less than 4.30; in assay [2] it was 5.92; in assay [3], 5.42; at Histone deacetylase 4, less than 4.30.
As for `O=C(NO)C(F)(F)C(F)(F)C(F)(F)C(F)(F)C(F)(F)C(F)(F)C(=O)Nc1ccccc1-c1ccccc1`, the pKi in assay [1] is 5.96; on Histone deacetylase 5 it was less than 4.30; in assay [2], 4.92; in assay [3], 4.77; on Histone deacetylase 4 it was less than 4.30.
As to `O=C(NO)C(F)(F)C(F)(F)C(F)(F)C(F)(F)C(F)(F)C(F)(F)C(=O)Nc1ccc2cc3ccccc3cc2c1`, the pKi in assay [1] is 5.70; at Histone deacetylase 5, less than 4.30; in assay [2] it was 4.62; in assay [3] it was less than 4.30; on Histone deacetylase 4 it was less than 4.30.
Regarding `O=C(NO)C(F)(F)C(F)(F)C(F)(F)C(F)(F)C(F)(F)C(F)(F)C(=O)Nc1cc2ccccc2c2ccccc12`, the pKi in assay [1] is 6.60; on Histone deacetylase 5, less than 4.30; in assay [2], 5.22; in assay [3], 4.96; on Histone deacetylase 4, less than 4.30.
For the compound `O=C(NO)C(F)(F)C(F)(F)C(F)(F)C(F)(F)C(F)(F)C(F)(F)C(=O)Nc1cccc2cc3ccccc3cc12`, the pKi in assay [1] is 5.96; on Histone deacetylase 5 it was less than 4.30; in assay [2], 5.05; in assay [3], 4.96; at Histone deacetylase 4, less than 4.30.
For the compound `O=C(Nc1ccccc1)C(F)(F)C(F)(F)C(F)(F)C(F)(F)C(F)(F)C(F)(F)C(=O)Nc1ccccc1`, the pKi was 5.00 in assay [1]; less than 4.30 on Histone deacetylase 5; less than 4.30 in assay [2]; less than 4.30 in assay [3]; less than 4.30 at Histone deacetylase 4.
In the case of `O=C(NO)C(F)(F)C(F)(F)C(F)(F)C(F)(F)C(F)(F)C(F)(F)C(=O)Nc1cccc(-c2cn(-c3ccccc3)nn2)c1`, the pKi in assay [1] is 5.59; at Histone deacetylase 5, less than 4.30; in assay [2], less than 4.30; in assay [3], less than 4.30; on Histone deacetylase 4, less than 4.30.
